In ChEMBL document CHEMBL3228037, “Syntheses and antiinflammatory actions of 4,5,6,7-tetrahydroindazole-5-carboxylic acids” (J Med Chem, 1979):

Columns and labels:
Rattus norvegicus [1] = experiment: Antiinflammatory activity in rat assessed as inhibition of carrageenan-induced paw edema at 100 mg/kg, po preincubated for 1 hr followed by carrageenan challenge relative to control; format: functional
Summary of the method: (§1)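 Winter carrageenan edema screen in rats. Compound was given orally as a suspension in 0.5% CMC at 100 and/or 25 mg/kg. One hour later, 1% carrageenan solution was injected into the hind paw.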

Rattus norvegicus [2] = experiment: Antiinflammatory activity in rat assessed as inhibition of carrageenan-induced paw edema at 25 mg/kg, po preincubated for 1 hr followed by carrageenan challenge relative to control; format: functional; summary of the method: as §1
Rattus norvegicus [3] = experiment: Ulcerogenic activity in po dosed rat assessed as induction of lesions in gastric mucosa measured after 24 hrs; format: toxicity, organism-based; conditions: in vivo
Summary of the method: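 Compounds were suspended in 0.2% carboxymethylcellulose and given orally to seven male rats per dose, at five or more doses; controls got vehicle alone. Rats were killed 24 h later, and gastric lesions (hemorrhage, erosion, ulcer) were counted blind. MUD, the dose giving two lesions, was calculated graphically.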

Rattus norvegicus [4] = experiment: Antiinflammatory activity in po dosed rat assessed as inhibition of carrageenan-induced paw edema preincubated for 1 hr followed by carrageenan challenge relative to control; format: functional
Summary of the method: (§2)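 Winter carrageenan paw edema in rats. Oral dosing as a suspension in 0.5% CMC was followed 1 h later by 1% carrageenan injected into the hind paw. Several doses were tested, and ED50 was read from the dose-response curve.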

Mus musculus = experiment: Analgesic activity in po dosed mouse assessed as inhibition of acetic acid-induced writhing; format: functional
Summary of the method: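 Acetic acid writhing test after Koster, using 10 male mice per dose.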

Rattus norvegicus [5] = experiment: Antiarthritic activity in po dosed rat assessed as reduction of adjuvant-induced foot volume administered as qd for 14 days starting on day 14 after adjuvant inoculation measured on day 28; format: functional
Summary of the method: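 Rats with established adjuvant arthritis (Newbould method) were dosed orally once daily for 14 days, starting on day 14 after adjuvant inoculation. Foot swelling was measured as volume. ED50 was estimated from the dose-response curve.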

Rattus norvegicus [6] = experiment: Antiinflammatory activity in rat assessed as inhibition of carrageenan-induced paw edema at 3 mg/kg, po preincubated for 1 hr followed by carrageenan challenge relative to control; format: functional; summary of the method: as §2
Rattus norvegicus [7] = experiment: Antiinflammatory activity in rat assessed as inhibition of carrageenan-induced paw edema at 50 mg/kg, po preincubated for 1 hr followed by carrageenan challenge relative to control; format: functional; summary of the method: as §2
Rattus norvegicus [8] = experiment: Antiinflammatory activity in rat assessed as inhibition of carrageenan-induced paw edema at 2.5 mg/kg, po preincubated for 1 hr followed by carrageenan challenge relative to control; format: functional; summary of the method: as §2
Rattus norvegicus [9] = experiment: Antiinflammatory activity in rat assessed as inhibition of carrageenan-induced paw edema at 10 mg/kg, po preincubated for 1 hr followed by carrageenan challenge relative to control; format: functional; summary of the method: as §2

O=C(O)C1CCc2nn(-c3ccc(Cl)cc3)cc2C1 (centres undefined)
inhibition in vivo at 100 mg/kg (Rattus norvegicus [1]): 17.9%

O=C(O)C1CCc2c(cnn2-c2cccc(F)c2)C1 (centres undefined)
inhibition in vivo at 25 mg/kg (Rattus norvegicus [2]): 38.2%

O=C(O)C1CCc2nn(Cc3ccccc3)cc2C1 (centres undefined)
inhibition in vivo at 100 mg/kg (Rattus norvegicus [1]): 3.7%

Cc1ccc(-n2ncc3c2CCC(C(=O)O)C3)cc1 (centres undefined)
inhibition in vivo at 25 mg/kg (Rattus norvegicus [2]): 38.7%

O=C(O)c1nn(-c2ccccc2)c2c1CC(C(=O)O)CC2 (centres undefined)
inhibition in vivo at 100 mg/kg (Rattus norvegicus [1]): 0%

O=C(O)C1CCc2nn(-c3ccccc3)cc2C1 (centres undefined)
inhibition in vivo at 100 mg/kg (Rattus norvegicus [1]): 36.4%

O=C(O)C1CCc2nn(-c3cccc4ccccc34)cc2C1 (centres undefined)
inhibition in vivo at 25 mg/kg (Rattus norvegicus [2]): 0%

COc1ccc2c(c1)c(CC(=O)O)c(C)n2C(=O)c1ccc(Cl)cc1 [INDOMETHACIN]
MUD (Rattus norvegicus [3]): 5.6 mg/kg | ED50 (Rattus norvegicus [4]): 3.8 mg/kg | ED50 (Mus musculus): 6.3 mg/kg | ED50 (Rattus norvegicus [5]): 0.3 mg/kg | inhibition in vivo at 3 mg/kg (Rattus norvegicus [6]): 35.5%

O=C(O)c1ccccc1Nc1cccc(C(F)(F)F)c1 [FLUFENAMIC ACID]
MUD (Rattus norvegicus [3]): 50 mg/kg | ED50 (Rattus norvegicus [4]): 20 mg/kg | ED50 (Mus musculus): 160 mg/kg | ED50 (Rattus norvegicus [5]): 5.1 mg/kg

Cc1ccccc1-n1cc2c(n1)CCC(C(=O)O)C2 (centres undefined)
inhibition in vivo at 100 mg/kg (Rattus norvegicus [1]): 38%

COc1ccc(-n2cc3c(n2)CCC(C(=O)O)C3)cc1 (centres undefined)
inhibition in vivo at 100 mg/kg (Rattus norvegicus [1]): 6%

O=C(O)C1CCc2nn(-c3cccc(C(F)(F)F)c3)cc2C1 (centres undefined)
inhibition in vivo at 100 mg/kg (Rattus norvegicus [1]): 14.8%

COc1ccc(-n2ncc3c2CCC(C(=O)O)C3)cc1 (centres undefined)
inhibition in vivo at 25 mg/kg (Rattus norvegicus [2]): 9.8%

Cc1ccc(-n2nc(C(=O)O)c3c2CCC(C(=O)O)C3)cc1 (centres undefined)
inhibition in vivo at 100 mg/kg (Rattus norvegicus [1]): 0%

CCCCC1C(=O)N(c2ccccc2)N(c2ccccc2)C1=O [PHENYLBUTAZONE]
MUD (Rattus norvegicus [3]): 90 mg/kg | ED50 (Rattus norvegicus [4]): 78 mg/kg | inhibition in vivo at 50 mg/kg (Rattus norvegicus [7]): 43.4% | ED50 (Mus musculus): 810 mg/kg | ED50 (Rattus norvegicus [5]): 12 mg/kg

O=C(O)C1CCc2nn(-c3ccccn3)cc2C1 (centres undefined)
inhibition in vivo at 100 mg/kg (Rattus norvegicus [1]): 11.5%

O=C(O)C1CCc2c(cnn2-c2ccccc2)C1 (centres undefined)
inhibition in vivo at 2.5 mg/kg (Rattus norvegicus [8]): 40.6% | MUD (Rattus norvegicus [3]): 20 mg/kg | ED50 (Rattus norvegicus [4]): 3.5 mg/kg | ED50 (Mus musculus): 4.7 mg/kg | ED50 (Rattus norvegicus [5]): 1.5 mg/kg | inhibition in vivo at 10 mg/kg (Rattus norvegicus [9]): 72.6%

Cc1ccc(-n2cc3c(n2)CCC(C(=O)O)C3)cc1 (centres undefined)
inhibition in vivo at 100 mg/kg (Rattus norvegicus [1]): 10.8%

O=C(O)C1CCc2c(cnn2-c2ccccn2)C1 (centres undefined)
inhibition in vivo at 25 mg/kg (Rattus norvegicus [2]): 57.9%

O=C(O)c1nn(-c2ccc(Cl)cc2)c2c1CC(C(=O)O)CC2 (centres undefined)
inhibition in vivo at 100 mg/kg (Rattus norvegicus [1]): 0%

O=C(O)C1CCc2c(cnn2-c2cccc3ccccc23)C1 (centres undefined)
inhibition in vivo at 25 mg/kg (Rattus norvegicus [2]): 13.1%

O=C(O)C1CCc2c(cnn2-c2ccc(O)cc2)C1 (centres undefined)
inhibition in vivo at 100 mg/kg (Rattus norvegicus [1]): 14.7%

Cc1ccccc1-n1ncc2c1CCC(C(=O)O)C2 (centres undefined)
inhibition in vivo at 25 mg/kg (Rattus norvegicus [2]): 0%

O=C(O)C1CCc2c(cnn2-c2ccc(Cl)cc2)C1 (centres undefined)
MUD (Rattus norvegicus [3]): 70 mg/kg | ED50 (Rattus norvegicus [4]): 17 mg/kg | inhibition in vivo at 25 mg/kg (Rattus norvegicus [2]): 39.4% | ED50 (Mus musculus): 7 mg/kg | ED50 (Rattus norvegicus [5]): 6.4 mg/kg | inhibition in vivo at 10 mg/kg (Rattus norvegicus [9]): 39.4%

O=C(O)C1CCc2c(cnn2Cc2ccccc2)C1 (centres undefined)
inhibition in vivo at 25 mg/kg (Rattus norvegicus [2]): 15.9%

O=C(O)C1CCc2c(cnn2-c2ccncc2)C1 (centres undefined)
inhibition in vivo at 25 mg/kg (Rattus norvegicus [2]): 13.4%

O=C(O)c1nn(-c2cccc(C(F)(F)F)c2)c2c1CC(C(=O)O)CC2 (centres undefined)
inhibition in vivo at 100 mg/kg (Rattus norvegicus [1]): 0%

O=C(O)C1CCc2c(cnn2-c2cccc(C(F)(F)F)c2)C1 (centres undefined)
inhibition in vivo at 25 mg/kg (Rattus norvegicus [2]): 35.6%
